# According to ChEMBL document CHEMBL1770108, “Design and synthesis of substituted N-(1,3-diphenyl-1H-pyrazol-5-yl)benzamides as positive allosteric modulators of the metabotropic glutamate receptor subtype 5” (Bioorg Med Chem Lett, 2011):
# How the values were obtained:
# [1] = target: T1, Metabotropic glutamate receptor 5 (Rattus norvegicus, UniProt P31424); experiment: Displacement of [3H]-MPEP from mGluR5 in rat brain; format: tissue-based
# Summary of the method: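 Radioligand displacement binding using [3H]MPEP on rat brain membranes.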
# [2] = target: T1, Metabotropic glutamate receptor 5; experiment: Agonist activity at rat mGluR5 expressed in HEK293T cells assessed as effect on glutamate-induced calcium flux by calcium fluorescence assay; format: functional, cell-based, HEK-293T
# Summary of the method: (§1)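 Rat mGluR5-expressing cells loaded with a calcium-sensitive fluorescent dye receive vehicle or test compound. After 2.5 min, an EC20 concentration of glutamate is added, then an EC80 concentration 1 min later. This triple-add protocol allows simultaneous detection of agonist, potentiator and antagonist activity. Intracellular calcium release is read kinetically in every well by an imaging plate reader.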
# [3] = target: T1, Metabotropic glutamate receptor 5; experiment: Antagonist activity at rat mGluR5 expressed in HEK293T cells assessed as inhibition of glutamate-induced calcium flux by calcium fluorescence assay; format: functional, cell-based, HEK-293T; summary of the method: as §1
# [4] = target: Metabotropic glutamate receptor 5 (Rattus norvegicus) (UniProt P31424); experiment: Agonist activity at rat mGluR5 expressed in HEK293T cells assessed as increase of glutamate-induced calcium flux by calcium fluorescence assay relative to control; format: functional, cell-based; conditions: HEK-293T; summary of the method: as §1
# Chain of Metabotropic glutamate receptor 5 (Rattus norvegicus) (P31424 21-1203 limits assumed): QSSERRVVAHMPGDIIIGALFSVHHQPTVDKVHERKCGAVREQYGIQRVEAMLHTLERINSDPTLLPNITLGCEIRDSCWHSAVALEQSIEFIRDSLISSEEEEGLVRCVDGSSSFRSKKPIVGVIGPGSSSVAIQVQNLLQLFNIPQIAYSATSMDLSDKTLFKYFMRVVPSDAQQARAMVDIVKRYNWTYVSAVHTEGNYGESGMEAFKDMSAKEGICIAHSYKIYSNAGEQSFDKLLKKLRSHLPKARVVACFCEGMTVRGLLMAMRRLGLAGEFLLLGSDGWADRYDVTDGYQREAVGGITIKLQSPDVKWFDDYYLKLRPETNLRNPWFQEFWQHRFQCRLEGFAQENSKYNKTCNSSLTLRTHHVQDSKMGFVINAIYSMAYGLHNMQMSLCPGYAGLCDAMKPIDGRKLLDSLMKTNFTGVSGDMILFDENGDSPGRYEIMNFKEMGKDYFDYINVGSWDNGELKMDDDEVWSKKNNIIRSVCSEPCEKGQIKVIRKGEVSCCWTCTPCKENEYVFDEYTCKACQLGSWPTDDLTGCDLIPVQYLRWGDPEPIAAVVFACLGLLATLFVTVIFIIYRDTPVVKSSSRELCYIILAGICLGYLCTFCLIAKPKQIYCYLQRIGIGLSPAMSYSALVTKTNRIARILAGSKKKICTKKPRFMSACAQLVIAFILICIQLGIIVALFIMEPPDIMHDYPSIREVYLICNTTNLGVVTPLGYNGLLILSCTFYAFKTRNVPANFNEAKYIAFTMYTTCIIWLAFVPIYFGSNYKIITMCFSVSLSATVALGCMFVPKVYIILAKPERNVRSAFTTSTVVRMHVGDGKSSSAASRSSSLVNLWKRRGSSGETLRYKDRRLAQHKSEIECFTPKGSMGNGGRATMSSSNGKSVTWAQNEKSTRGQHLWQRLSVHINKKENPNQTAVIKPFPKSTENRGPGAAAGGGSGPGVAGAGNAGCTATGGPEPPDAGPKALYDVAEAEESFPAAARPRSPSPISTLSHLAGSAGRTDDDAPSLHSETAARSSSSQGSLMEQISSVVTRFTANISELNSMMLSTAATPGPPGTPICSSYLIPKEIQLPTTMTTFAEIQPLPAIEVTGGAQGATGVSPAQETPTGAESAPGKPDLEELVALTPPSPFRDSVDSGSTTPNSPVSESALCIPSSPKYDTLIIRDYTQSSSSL
# T1 sequence (P31424 whole entry): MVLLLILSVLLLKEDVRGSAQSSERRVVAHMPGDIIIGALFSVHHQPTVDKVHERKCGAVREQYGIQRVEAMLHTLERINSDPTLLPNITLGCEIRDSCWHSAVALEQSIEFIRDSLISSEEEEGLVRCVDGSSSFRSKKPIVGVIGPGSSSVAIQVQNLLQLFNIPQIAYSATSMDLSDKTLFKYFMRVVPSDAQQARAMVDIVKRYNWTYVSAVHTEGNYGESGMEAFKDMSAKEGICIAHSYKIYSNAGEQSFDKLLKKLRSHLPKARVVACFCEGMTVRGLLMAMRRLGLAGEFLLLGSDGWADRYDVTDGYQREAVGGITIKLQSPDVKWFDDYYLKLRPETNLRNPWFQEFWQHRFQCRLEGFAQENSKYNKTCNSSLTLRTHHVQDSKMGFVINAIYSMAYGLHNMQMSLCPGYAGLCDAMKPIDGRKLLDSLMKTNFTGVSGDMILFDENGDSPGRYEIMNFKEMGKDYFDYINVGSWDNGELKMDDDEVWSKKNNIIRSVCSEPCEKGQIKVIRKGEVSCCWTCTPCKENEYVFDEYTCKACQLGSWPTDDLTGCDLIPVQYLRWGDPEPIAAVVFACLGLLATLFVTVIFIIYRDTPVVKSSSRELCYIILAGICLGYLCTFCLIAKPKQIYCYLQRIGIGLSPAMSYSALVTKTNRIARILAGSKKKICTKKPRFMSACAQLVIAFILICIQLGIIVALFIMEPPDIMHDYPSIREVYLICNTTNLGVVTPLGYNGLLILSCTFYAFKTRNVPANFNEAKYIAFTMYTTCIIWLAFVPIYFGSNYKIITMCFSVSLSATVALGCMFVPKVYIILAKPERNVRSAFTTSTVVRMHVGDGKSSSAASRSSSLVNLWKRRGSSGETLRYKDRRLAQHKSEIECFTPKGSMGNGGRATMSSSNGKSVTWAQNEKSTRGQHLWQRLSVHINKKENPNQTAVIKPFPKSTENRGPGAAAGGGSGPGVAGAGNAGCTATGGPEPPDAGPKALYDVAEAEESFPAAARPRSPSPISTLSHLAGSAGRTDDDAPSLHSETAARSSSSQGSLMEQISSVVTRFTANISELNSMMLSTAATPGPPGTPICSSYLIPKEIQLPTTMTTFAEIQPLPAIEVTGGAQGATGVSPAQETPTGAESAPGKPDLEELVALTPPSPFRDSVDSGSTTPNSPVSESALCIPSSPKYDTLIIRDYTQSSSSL
Structure (SMILES),Ki [1] [nM],EC50 [2] [nM],IC50 [3] [nM],Activity [4] [%]
N#Cc1cc(C(=O)Nc2cc(-c3ccccc3)nn2-c2ccccc2Cl)ccc1-c1cccc(F)c1,2060,> 30000,,
CCCCc1cccc(NC(=O)c2cc(F)cc(C#N)c2)n1,1050,,1550,
CCCc1cccc(NC(=O)c2cc(F)cc(C#N)c2)n1,325,,165,
O=C(Nc1cc(-c2ccccc2)nn1-c1ccccc1Cl)c1cc(-c2cc(F)cc(F)c2)ccn1,344,646,,67.6
N#Cc1cc(C(=O)Nc2cc(-c3ccccc3)nn2-c2ccccc2Cl)ccc1-c1ccc(F)cc1,23,2430,,68
Cc1ccc(NC(=O)c2cc(F)cc(C#N)c2)nc1,2830,,4170,
N#Cc1cc(C(=O)Nc2cc(-c3ccccc3)nn2-c2ccccc2Cl)ccc1-c1ccccc1,37,4140,,61.8
CCc1cccc(NC(=O)c2cc(F)cc(C#N)c2)n1,762,,169,
N#Cc1cc(C(=O)Nc2cc(-c3ccccc3)nn2-c2ccccc2Cl)ccc1-c1cccc2ccccc12,> 10000,2170,,50.2
